Data set [1] has as its system MDA-MB-435. Kind of data set: Antitumor activity against human MDA-MB-435 cells xenografted in chicken embryo chorioallantoic membrane assessed as inhibition of tumor volume at 20 mg/kg measured after 2 days. It counts as functional, organism-based. Details: dose 20 mg/kg. In a few lines:
(§1)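 Under the vascularized CAM of 10-day-old chicken embryos, 500,000 human breast carcinoma MDA-MB-435 cells were implanted. Embryos were dosed systemically with 20 mg/kg on days one and two. Tumor growth and vascularity were assessed, with 8–10 separate CAMs per group.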
In general terms: In xenograft studies the graft and the host belong to different species.

For data set [2], the system named is MDA-MB-435. Kind of data set: Antiangiogenic activity in human MDA-MB-435 cells xenografted in chicken embryo chorioallantoic membrane assessed as inhibition of blood vessel formation at 20 mg/kg measured after 2 days. It is filed as functional, organism-based. Details: dose 20 mg/kg. In a few lines: as §1
The test system of data set [3] is Gallus gallus. Kind of data set: Antiangiogenic activity in chicken embryo chorioallantoic membrane assessed as inhibition of VEGF-induced blood vessel formation at 25 uM applied topically to filter paper surface after 48 hrs by stereo microscopic analysis. It counts as functional, tissue-based. Put shortly: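 CAM of 10-day-old chicken embryos; angiogenesis induced with filter discs soaked in VEGF, test agent applied alongside. 8–10 separate CAMs per group.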

Data set [4] is described as follows: Acute toxicity in ip dosed CDF mouse. It counts as organism-based. Particulars: in vivo.
The nature of data set [5]: Toxicity in ip dosed BalbC mouse assessed as body weight loss administered 3 times per week measured over 6 weeks. It is filed as organism-based. Particulars: in vivo. Put shortly: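 Female BalbC mice, 10 weeks old and healthy, in groups of four, dosed ip at 50, 100, 200 and 300 mg/kg three times weekly. Body weight was tracked over 6 weeks, with observation for acute distress during the first 96 h after injection. MTD was defined as significant weight loss over 6 weeks (P <0.05, one-way ANOVA with Neuman–Keuls post test).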

Data set [6] concerns Mus musculus. Kind of data set: Toxicity in BalbC mouse assessed as body weight loss at 50 to 200 mg/kg, ip administered 3 times per week measured over 6 weeks. It is filed as organism-based. Details: dose 50-200 mg/kg, route intraperitoneal. Particulars: in vivo, 1008 h. Put shortly: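 Healthy female BalbC mice, 10 weeks old, in groups of four, dosed intraperitoneally at 50, 100, 200 or 300 mg/kg three times weekly. Weights were tracked over 6 weeks and acute distress was watched for during the first 96 h. Significant weight loss over 6 weeks (P <0.05, one-way ANOVA with Neuman–Keuls post test) was the MTD criterion.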

The nature of data set [7]: Toxicity in chicken embryo chorioallantoic membrane assessed as effect on blood vessel at 10 uM applied topically to filter paper surface after 48 hrs by stereo microscopic analysis. It counts as tissue-based, Gallus gallus. Particulars: in vivo.
The species entered for data set [8] is Gallus gallus. The conditions noted are these: Chorioallantoic membrane, 10 uM.

The source made the active and inactive calls.

This is an account of results in ChEMBL document CHEMBL2390859, “Solid phase synthesis and biological evaluation of probestin as an angiogenesis inhibitor” (Bioorg Med Chem Lett, 2013).

On to `CC(C)C[C@H](NC(=O)[C@@H](O)[C@H](N)Cc1ccccc1)C(=O)O`, for which the inhibition result in data set [1] and in data set [2] was “Active” throughout.

Regarding `CCN(CC)CCNC(=O)c1c(C)[nH]c(/C=C2\C(=O)Nc3ccc(F)cc32)c1C`, the inhibition result in data set [1], in data set [2] and in data set [3] was “Active” throughout.

As usually defined, the LD50 is the dose expected to kill half of the subjects tested. For the compound `CC(C)C[C@H](NC(=O)[C@@H](O)[C@H](N)Cc1ccccc1)C(=O)N1CCC[C@H]1C(=O)N1CCC[C@H]1C(=O)O` [PROBESTIN], the LD50 in data set [4] was more than 250 mg/kg. Further, in data set [5], the MTD at 1008 h is 300 mg/kg. Besides, the Activity result in data set [6] and in data set [7] was “Non-toxic” throughout. The inhibition result in data set [1], in data set [2] and in data set [8] was “Active” each time.
